Reference: ChEMBL document CHEMBL2390881, “Identification of M. tuberculosis thioredoxin reductase inhibitors based on high-throughput docking using constraints” (J Med Chem, 2013)

Legend:
[1] = biological target: T1, Thioredoxin reductase (Mycobacterium tuberculosis) (UniProt P9WHH1); experiment: Inhibition of Mycobacterium tuberculosis TrxR at 5 uM after 10 mins by microplate reader analysis
T1 sequence (whole entry): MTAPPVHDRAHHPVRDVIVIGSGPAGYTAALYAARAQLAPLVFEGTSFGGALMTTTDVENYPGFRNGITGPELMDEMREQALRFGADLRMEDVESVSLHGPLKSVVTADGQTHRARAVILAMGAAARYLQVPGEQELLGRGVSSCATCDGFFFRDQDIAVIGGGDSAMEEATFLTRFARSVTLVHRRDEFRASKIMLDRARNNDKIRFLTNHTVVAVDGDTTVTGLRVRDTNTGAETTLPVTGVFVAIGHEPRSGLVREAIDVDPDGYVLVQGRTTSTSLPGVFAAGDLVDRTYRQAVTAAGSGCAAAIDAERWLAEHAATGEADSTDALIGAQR
Outline: (§1)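 MtTrxR, MtTrxB and MtTPx from M. tuberculosis, expressed in E. coli. Enzyme preincubated 10 min at 25 °C with 10 μM MtTrxB, 5 μM MtTPx, 225 μM NADPH and 0.06-45 μM compound in 50 mM HEPES pH 7.4, 1 mM EDTA. Started with 73 μM t-butylhydroperoxide. Initial NADPH oxidation rate read at 340 nm, 25 °C. Triplicates, outliers removed. IC50 by four-parameter fit, mean of ≥3 assays.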

[2] = biological target: T1, Thioredoxin reductase (Mycobacterium tuberculosis); experiment: Inhibition of Mycobacterium tuberculosis TrxR at 1.67 uM after 10 mins by microplate reader analysis; outline: as §1
[3] = biological target: T1, Thioredoxin reductase (Mycobacterium tuberculosis); experiment: Inhibition of Mycobacterium tuberculosis TrxR at 45 uM after 10 mins by microplate reader analysis; outline: as §1
[4] = biological target: T1, Thioredoxin reductase (Mycobacterium tuberculosis); experiment: Inhibition of Mycobacterium tuberculosis TrxR at 15 uM after 10 mins by microplate reader analysis; outline: as §1
[5] = biological target: T2, Thioredoxin reductase (Mycobacterium tuberculosis, UniProt P9WHH1); experiment: Inhibition of Mycobacterium tuberculosis TrxR after 10 mins by microplate reader analysis; outline: as §1
T2 sequence (P9WHH1 whole entry): T1 sequence (whole entry)

[6] = biological target: Thioredoxin reductase (Homo sapiens) (UniProt Q16881+Q9NNW7+Q86VQ6); experiment: Inhibition of human TrxR at 100 uM by spectrophotometry; type: protein assay
Outline: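 Human placenta TrxR1 (2.8 nM final) with 200 μM NADPH in 100 mM potassium phosphate, 2 mM EDTA, pH 7.4. Inhibitor added up to 100 μM final, then reaction started with 3 mM DTNB. Absorbance followed at 412 nm at 25 °C against inhibitor-free control. At least three independent experiments; apparent activation scored as no inhibition.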

[7] = Selectivity index, ratio of IC50 for human TrxR to IC50 for Mycobacterium tuberculosis TrxR
Outline: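 Estimated from HsTrxR inhibition at 100 μM (DTNB assay) and the MtTrxR IC50, assuming that ≤10% HsTrxR inhibition at 100 μM reflects an IC50 of >300 μM.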

| Compound | inhibition [1] [%] | inhibition [2] [%] | inhibition [3] [%] | inhibition [4] [%] | IC50 [5] [µM] | inhibition [6] [%] | Ratio IC50 [7] |
| --- | --- | --- | --- | --- | --- | --- | --- |
| O=C(COc1ccccc1)Nc1ccc(N2CCC(NCc3cccc(-n4cccn4)c3)CC2)cc1 | 16.9 | 11.2 | 22.1 | 18.2 |  |  |  |
| NC1=C(c2nc(-c3ccccc3)cs2)C(=O)CN1c1ccc(S(N)(=O)=O)cc1 | 9.9 | 8.4 | 25 | 12.8 | 200 | 0 | > 2 |
| CC(c1c[nH]nc1-c1ccccc1)N1CCC(CCC(=O)Nc2ccccc2)CC1 (stereo not given) | 38 | 29.7 | 29.8 | 34.3 | 15 | 0 | > 20 |
| Nc1ccc(N2CCCCC2)cc1 | 17 | 9.5 | 55 | 35.7 | 33.4 | 0 | > 10 |
| COc1ccc2nc(C)cc(Nc3ccc(O)cc3)c2c1 | 36 | 25.6 | 68 | 51.6 | 12.5 | 31.6 | > 8 |
| Nc1nc(-c2cc3ccc(O)cc3oc2=O)cs1 | 17.3 | 10.6 | 36.4 | 19.7 | 100 | 0 | > 3 |
| O=C(CCCCc1ccccc1)Nc1ccc(N2CCC(NCCn3cccn3)CC2)cc1 | 14.7 | 12.3 | 24 | 17.5 |  |  |  |
| O=C(O)[C@H](Cc1cc2ccccc2[nH]1)NCc1c[nH]c2ccccc12 | 31.7 | 26.7 | 31 | 43.3 | 30 | 10.4 | > 10 |
| C=CCc1cccc(/C=N/NC(=O)CCC2C(=O)NN=C2C)c1O (stereo not given) | 31 | 31.7 | 26 | 31.7 |  | 0 | > 10 |
| Fc1cccc(Cl)c1CNc1ccc(N2CCCCC2)cc1 | 41.7 | 30 | 58.7 | 51.7 | 15.3 | 4.6 | > 10 |
| O=C(Nc1ccc(N2CCC(NCCOc3cccnc3)CC2)cc1)c1cnccn1 | 12 | 5 |  | 16.3 |  |  |  |
| c1ccc2sc(CNc3ccc(N4CCCCC4)cc3)nc2c1 | 39.7 | 24 | 67 | 44.4 | 15.8 | 17.1 | > 10 |
| CSCCNC1CCN(c2ccc(NC(=O)CCCCc3ccccc3)cc2)CC1 | 29.7 | 27 | 28 | 33.7 | 100 | 0 | > 3 |
